A short description of data set [1]: Drug level in C57Bl6 mouse plasma at 100 mg/kg, po after 1 hr by HPLC analysis. The format is ADME, organism-based. Further details: dose 100 mg/kg, route oral. The essentials:
(§1)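 Male/female unspecified C57Bl6 mice (n = 3) got a single 100 mg/kg oral gavage dose as a suspension in 1% aqueous methylcellulose (8 μL/g). Blood was drawn at 1 and 2 h and centrifuged at 3000g for 20 min. Plasma was mixed with pH 7.4 PBS and acetonitrile, left 5 min at room temperature and spun at 2000g for 15 min. Supernatant went to reversed-phase C18 HPLC-UV for parent and alcohol metabolite.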

Data set [2] is described as follows: Drug level in C57Bl6 mouse plasma at 100 mg/kg, po after 2 hrs by HPLC analysis. The format is ADME, organism-based. On the set-up: dose 100 mg/kg, route oral. Summed up: as §1
For data set [3], the system named is Intestine. Kind of data set: Drug level in C57Bl6 mouse intestine assessed per gut at 100 mg/kg, po after 2 hrs by HPLC analysis in presence of Helix pomatia beta-glucuronidase HP2. The format is ADME, organism-based. Further details: dose 100 mg/kg, route oral. The settings on record: in vivo.
Data set [4] relates to Intestine. Nature of the data set: Drug level in C57Bl6 mouse intestine assessed as 3-(5-Carboxypentanoyl)-1-[2-hydroxy-3-(4-octylphenoxy)propyl]indole-5-carboxylic acid level assessed per gut at 100 mg/kg, po after 2 hrs by HPLC analysis in presence of Helix pomatia beta-glucuronidase HP2. The format is ADME, organism-based. Further details: dose 100 mg/kg, route oral. The settings on record: in vivo.

The nature of data set [5]: Metabolic stability in rat liver microsomes assessed as compound remaining after 30 mins by UV-reverse phase HPLC analysis. The format is ADME, Microsome. The conditions noted are these: read-out: Stability. On the technique in general: Liver microsomes are a subcellular fraction often used to study metabolism.
Data set [6] can be described thus: Partition coefficient, log P of the compound by reverse phase HPLC analysis. The format is physicochemical. The settings on record: octanol/water. The essentials:
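log P estimated from reversed-phase HPLC retention times of each compound's ketone form.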

The test system of data set [7] is Plasma. Kind of data set: Drug level in C57Bl6 mouse plasma assessed as 3-(5-carboxypentanoyl)-1-(2-hydroxy-3-(4-octylphenoxy)propyl)-1H-indole-5-carboxylic acid at 100 mg/kg, po after 1 hr by HPLC analysis. The format is ADME, organism-based. On the set-up: dose 100 mg/kg, route oral. The settings on record: in vivo. The essentials:
as §1

Data set [8] concerns Plasma. Kind of data set: Drug level in C57Bl6 mouse plasma assessed as 3-(5-carboxypentanoyl)-1-(2-hydroxy-3-(4-octylphenoxy)propyl)-1H-indole-5-carboxylic acid at 100 mg/kg, po after 2 hrs by HPLC analysis. The format is ADME, organism-based. Further details: dose 100 mg/kg, route oral. The settings on record: in vivo. The essentials: as §1
Data set [9] in a line: Drug level in C57Bl6 mouse bile at 100 mg/kg, po after 2 hrs by HPLC analysis. On the set-up: dose 100 mg/kg, route oral. The class given is ADME, organism-based. The settings on record: read-out: Drug uptake. Summed up:
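Mice (C57Bl6, n = 3) were dosed orally by gavage at 100 mg/kg in 1% methylcellulose and killed 2 h later for bile collection. For direct measurement, bile was diluted in pH 7.4 PBS with equal acetonitrile. Alternatively, bile in pH 5.5 PBS was digested with Helix pomatia β-glucuronidase HP-2 at 60 °C for 1 h, then acetonitrile was added. Both were centrifuged at 2000g and analysed by reversed-phase HPLC-UV.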

The nature of data set [10]: Drug level in C57Bl6 mouse intestine assessed per gut at 100 mg/kg, po after 2 hrs by HPLC analysis. The format is ADME, organism-based. On the set-up: dose 100 mg/kg, route oral. The conditions noted are these: read-out: Drug uptake. Summed up: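 Whole intestines were taken from C57Bl6 mice (n = 3) 2 h after 100 mg/kg oral gavage in 1% methylcellulose. Each was minced, homogenized at 0 °C in pH 7.4 PBS and extracted with acetonitrile. Pellet washes with PBS/acetonitrile 1:1 were pooled, made up to volume, centrifuged and filtered. Parent and alcohol metabolite per whole gut were quantified by reversed-phase HPLC-UV.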

Data set [11] is described as follows: Drug level in C57Bl6 mouse bile assessed as 3-(5-carboxypentanoyl)-1-(2-hydroxy-3-(4-octylphenoxy)propyl)-1H-indole-5-carboxylic acid at 100 mg/kg, po after 2 hrs by HPLC analysis. The class given is ADME, organism-based. Further details: dose 100 mg/kg, route oral. The settings on record: in vivo.
Data set [12] can be described thus: Drug level in C57Bl6 mouse bile assessed as 3-(5-carboxypentanoyl)-1-(2-hydroxy-3-(4-octylphenoxy)propyl)-1H-indole-5-carboxylic acid at 100 mg/kg, po after 2 hrs by HPLC analysis in presence of Helix pomatia beta-glucuronidase HP2. The format is ADME, organism-based. On the set-up: dose 100 mg/kg, route oral. The settings on record: in vivo. The essentials: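 C57Bl6 mice (n = 3) were gavaged once with 100 mg/kg suspended in 1% aqueous methylcellulose, and bile was taken at 2 h. Bile in PBS pH 5.5 was treated with Helix pomatia β-glucuronidase HP-2 at 60 °C for 1 h to cleave glucuronides. Acetonitrile was then added, samples were left 5 min, spun 2000g for 15 min, and analysed by reversed-phase HPLC-UV. Mean ± SD.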

Data set [13] concerns Intestine. Kind of data set: Drug level in C57Bl6 mouse intestine assessed as 3-(5-carboxypentanoyl)-1-(2-hydroxy-3-(4-octylphenoxy)propyl)-1H-indole-5-carboxylic acid per gut at 100 mg/kg, po after 2 hrs by HPLC analysis. The format is ADME, organism-based. Further details: dose 100 mg/kg, route oral. The conditions noted are these: in vivo. Summed up:
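Whole intestine removed 2 h after a single 100 mg/kg gavage (1% methylcellulose suspension) in C57Bl6 mice (n = 3). Tissue minced and homogenised in PBS pH 7.4 at 0 °C, then extracted with acetonitrile with repeated PBS/acetonitrile 1:1 washes, spun 2000g at 4 °C. Pooled extract made up to volume and analysed by reversed-phase HPLC-UV. Amount per gut, mean ± SD.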

A short description of data set [14]: Drug level in rat plasma at 100 mg/kg, po after 4 hrs by HPLC analysis. The class given is ADME, organism-based. Further details: dose 100 mg/kg, route oral.
Data set [15] is described as follows: Drug level in C57Bl6 mouse plasma at 10 mg/kg, po after 1 hr by HPLC analysis. The format is ADME, organism-based. On the set-up: dose 10 mg/kg, route oral.
Data set [16] in a line: Drug level in C57Bl6 mouse plasma at 10 mg/kg, po after 2 hrs by HPLC analysis. The class given is ADME, organism-based. Further details: dose 10 mg/kg, route oral.

Molecules are shown by their SMILES.

`CC(C)C(=O)c1cn(CC(=O)COc2ccc(Oc3ccccc3)cc2)c2ccc(C(=O)O)cc12`: in data set [1], the concentration at 1 h is below 5000 ng/mL. In addition, the concentration at 2 h in data set [2] is below 1000 ng/mL. In addition, the values for the Drug uptake in data set [3] and in [4] were 404 µg and 875 µg, respectively.

For `CCCCCCCCc1ccc(OCC(=O)Cn2cc(-c3nc(C)no3)c3cc(C(=O)O)ccc32)cc1`, the remaining at 0.5 h in [5] stood at 81%. In addition, in [6], the logP – broadly, a log measure of how a compound divides between an organic and an aqueous phase – turned out to be 6.3.

As for `CCCCCCCCc1ccc(OCC(=O)Cn2cc(C(=O)CCC)c3cc(C(=O)O)ccc32)cc1`, in data set [6], the logP amounted to 6.7.

In data set [6], `CCCCCCCCc1ccc(OCC(=O)Cn2cc(C(=O)CCCCC)c3cc(C(=O)O)ccc32)cc1` had a logP above 7.

As for `CCCCCCCCc1ccc(OCC(=O)Cn2cc(C(=O)C(C)(C)C)c3cc(C(=O)O)ccc32)cc1`, the remaining at 0.5 h in data set [5] worked out at 93%. The same compound showed a logP in data set [6] above 7.

Take `CCCCCCCCc1ccc(OCC(=O)Cn2cc(C(=O)c3ccccc3)c3cc(C(=O)O)ccc32)cc1`: in data set [5], the remaining at 0.5 h is 95%. The same compound came in with a logP in [6] of 6.9.

As for `CCCCCCCCc1ccc(OCC(=O)Cn2cc(CC)c3cc(C(=O)O)ccc32)cc1`, in [5], the remaining at 0.5 h amounted to 84%. Besides, the logP in [6] is above 7.

Regarding `CCCCCCCCc1ccc(OCC(=O)Cn2cc(CCCC)c3cc(C(=O)O)ccc32)cc1`, the remaining at 0.5 h in data set [5] was 82%. The same compound showed a logP in data set [6] above 7.

Consider `CCCCCCCCc1ccc(OCC(=O)Cn2cc(CCCCCC)c3cc(C(=O)O)ccc32)cc1`, for which the remaining at 0.5 h in data set [5] was determined as 94%. In data set [6], the logP is above 7.

Consider `CCCCCCCCc1ccc(OCC(=O)Cn2cc(C(=O)CCC(=O)O)c3cc(C(=O)O)ccc32)cc1`, for which, in [6], the logP is 5.1.

For `CCCCCCCCc1ccc(OCC(=O)Cn2cc(C(=O)CCCC(=O)O)c3cc(C(=O)O)ccc32)cc1`, the remaining at 0.5 h in [5] was found to be 95%. The compound further had a logP in data set [6] of 5.2.

In data set [6], `CCCCCCCCc1ccc(OCC(=O)Cn2cc(C(=O)CCCCC(=O)O)c3cc(C(=O)O)ccc32)cc1` yielded a logP of 5.3. In data set [1], this compound registered a concentration at 1 h below 200 ng/mL. Also, the values for the concentration at 2 h in data set [2], in data set [9] and in data set [10] were below 200 ng/mL, 6000 ng/mL and 870000 ng/mL, respectively. For the same compound, the Cp in data set [7] and in [8] was below 100 ng/mL throughout.

For the compound `CCCCCCCCc1ccc(OCC(=O)Cn2cc(C(=O)c3cccc(C(=O)O)c3)c3cc(C(=O)O)ccc32)cc1`, the remaining at 0.5 h in [5] was found to be 87%. This compound registered a logP in data set [6] of 5.7.

For `CCCCCCCCc1ccc(OCC(=O)Cn2cc(C(=O)c3ccc(C(=O)O)cc3)c3cc(C(=O)O)ccc32)cc1`, the remaining at 0.5 h in data set [5] stood at 87%. Moreover, in [6], the logP amounted to 5.6.

On to `CCCCCCCCc1ccc(OCC(=O)Cn2cc(C(=O)C(F)(F)F)c3cc(C(=O)O)ccc32)cc1`, for which the remaining at 0.5 h in data set [5] turned out to be 87%. This compound registered a logP in data set [6] above 7.

In the case of `O=C(O)CCCCC(=O)c1cn(CC(=O)COc2ccc(Oc3ccccc3)cc2)c2ccc(C(=O)O)cc12`, in [5], the remaining at 0.5 h turned out to be 24%. This compound also registered a logP in data set [6] of 2.1.

Turning to `Cc1noc(-c2cn(CC(=O)COc3ccc(Oc4ccccc4)cc3)c3ccc(C(=O)O)cc23)n1`, the remaining at 0.5 h in data set [5] worked out at 8%. For the same compound, the logP in data set [6] came to 3.1.

Take `CCCCCCCCc1ccc(OCC(O)Cn2cc(C(=O)CCCCC(=O)O)c3cc(C(=O)O)ccc32)cc1` (centres undefined): the values for the Drug uptake in data set [11], in [12] and in data set [13] were below 1 µg/mL, 33 µg/mL and 14 µg/mL, respectively.

`CCCCCCCCCCCC(=O)c1c(C(=O)O)n(CCOc2ccc(CC(=O)O)cc2)c2ccccc12` registered a concentration at 4 h in data set [14] of 100000 ng/mL.

In turn, `COc1ccc2c(c1)c(CC(=O)O)c(C)n2C(=O)c1ccc(Cl)cc1` [INDOMETHACIN] gave a concentration at 1 h in data set [15] of 42000 ng/mL. This compound also yielded a concentration at 2 h in data set [16] of 34000 ng/mL.

The record behind these values is ChEMBL document CHEMBL1799943, “1-(5-Carboxyindol-1-yl)propan-2-one inhibitors of human cytosolic phospholipase A2α: effect of substituents in position 3 of the indole scaffold on inhibitory potency, metabolic stability, solubility, and bioavailability” (J Med Chem, 2010).
